Source: paper PMC9713862 (ACS Omega, 2022)
Marks after values point to notes of the source that are not given here.

Legend:
apo-transferrin (apoTf) = apo-transferrin (apoTf) (Homo sapiens, UniProt P02787); assay: Stability assessment in apoTf solution; type: in vitro ADME; conditions: 74 kBq/100 μL added to same volume of 0.2 mM apoTf in 200 mM sodium bicarbonate buffer pH 7.4 (ApoTf 0.1 mM), 37 °C, 5% CO2, RP-TLC, mean ± SD (n = 5)
Method in brief: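 [67Ga]-labelled test compound was HPLC-purified and taken up in D-PBS(−). 74 kBq/100 μL was mixed with an equal volume of 0.2 mM (stock) apoTf in 200 mM sodium bicarbonate, pH 7.4. The mix was held at 37 °C under 5% CO2. At 3 and 24 h, 5 μL aliquots were analysed by RP-18 TLC in 0.1% aqueous TFA/MeCN with 0.1% TFA (2:3).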

[1] = Ga complex with N3O3 configuration, 1.5 h; cited from earlier work

Sequence of apo-transferrin (apoTf) (P02787 20-698): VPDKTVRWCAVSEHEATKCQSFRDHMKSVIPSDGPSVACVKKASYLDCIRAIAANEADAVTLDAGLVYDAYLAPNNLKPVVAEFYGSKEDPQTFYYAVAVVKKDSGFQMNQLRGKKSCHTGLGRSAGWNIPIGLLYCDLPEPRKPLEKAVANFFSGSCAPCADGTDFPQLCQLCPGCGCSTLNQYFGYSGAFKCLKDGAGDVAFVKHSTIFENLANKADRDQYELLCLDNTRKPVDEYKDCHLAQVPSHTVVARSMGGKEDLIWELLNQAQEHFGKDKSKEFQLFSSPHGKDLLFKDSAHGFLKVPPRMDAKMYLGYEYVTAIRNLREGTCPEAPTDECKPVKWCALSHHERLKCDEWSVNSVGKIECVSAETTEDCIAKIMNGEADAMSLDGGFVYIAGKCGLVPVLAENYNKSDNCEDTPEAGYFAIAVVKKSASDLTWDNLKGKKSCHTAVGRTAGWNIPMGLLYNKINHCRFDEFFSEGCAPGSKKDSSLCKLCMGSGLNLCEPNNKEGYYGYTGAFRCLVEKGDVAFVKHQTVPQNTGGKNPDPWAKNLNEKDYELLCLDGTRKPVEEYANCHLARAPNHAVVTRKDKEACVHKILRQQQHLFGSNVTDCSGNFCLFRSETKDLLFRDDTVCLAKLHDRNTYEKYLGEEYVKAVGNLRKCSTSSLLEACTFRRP

CCCCNC(=O)CCC(C(=O)[O-])N1CCN(CC(=O)[O-])CCN(CC(=O)[O-])CCN(CC(=O)[O-])CC1.[67Ga+3] (centres unmarked) [[^67Ga]Ga-DOTAGAM^Bu]
Stability of 67Ga-labeled model chelators, ApoTf (0.1 mM), 3 h (apo-transferrin (apoTf)): 80.0 ± 1.3 ^b ^c ^d | Stability of 67Ga-labeled model chelators, ApoTf (0.1 mM), 24 h (apo-transferrin (apoTf)): 27.5 ± 4.6 ^b ^c ^d

O=C(O)CN1CCOCCN(CC(=O)O)CCN(CC(=O)O)CC1 [oxo-DO3A]
Ga complex decomposed in human serum [1]: > 80%

O=C([O-])CN1CCN(CC(=O)[O-])CCN(CC(=O)[O-])C(Cc2ccc([N+](=O)[O-])cc2)CN(CC(=O)[O-])CC1.[67Ga+3] (centres unmarked) [[^67Ga]Ga-p-NO2-Bn-DOTA (A)]
Stability of 67Ga-labeled model chelators, ApoTf (0.1 mM), 3 h (apo-transferrin (apoTf)): 95.1 ± 1.2 ^d ^e ^f | Stability of 67Ga-labeled model chelators, ApoTf (0.1 mM), 24 h (apo-transferrin (apoTf)): 90.3 ± 0.7 ^c ^d ^e ^f

CCCCNC(=O)CN1CCN(CC(=O)[O-])CCN(CC(=O)[O-])CCN(CC(=O)[O-])CC1.[67Ga+3] [[^67Ga]Ga-DO3AM^Bu]
Stability of 67Ga-labeled model chelators, ApoTf (0.1 mM), 3 h (apo-transferrin (apoTf)): 87.4 ± 0.5 ^b ^c | Stability of 67Ga-labeled model chelators, ApoTf (0.1 mM), 24 h (apo-transferrin (apoTf)): 43.1 ± 1.1 ^b ^c

O=C([O-])CN1CCN(CC(=O)[O-])CCN(CC(=O)[O-])CCN(CC(=O)[O-])CC1.[67Ga+3] [[^67Ga]Ga-DOTA, reference compound]
Stability of 67Ga-labeled model chelators, ApoTf (0.1 mM), 3 h (apo-transferrin (apoTf)): 96.4 ± 0.2 | Stability of 67Ga-labeled model chelators, ApoTf (0.1 mM), 24 h (apo-transferrin (apoTf)): 89.6 ± 0.5

O=C([O-])CN1CCN(CC(=O)[O-])CCN(Cc2ccc([N+](=O)[O-])cc2)CCN(CC(=O)[O-])CC1.[67Ga+3] [[^67Ga]Ga-p-NO2-Bn-DO3A]
Stability of 67Ga-labeled model chelators, ApoTf (0.1 mM), 3 h (apo-transferrin (apoTf)): 93.8 ± 0.6 ^b | Stability of 67Ga-labeled model chelators, ApoTf (0.1 mM), 24 h (apo-transferrin (apoTf)): 67.5 ± 0.6 ^b
